Test results as given in ChEMBL document CHEMBL4433213, “Investigation on 2',3'-O-Substituted ATP Derivatives and Analogs as Novel P2X3 Receptor Antagonists” (ACS Med Chem Lett, 2019).

Experiments:
P2X purinoceptor 3 [1] = molecular target: T1, P2X purinoceptor 3 (Homo sapiens, UniProt P56373); experiment: Antagonist activity at human P2X3R transfected in human 1321N1 cells assessed as inhibition of ATP-induced calcium influx; type: cell-based
T1 sequence (P56373 whole entry): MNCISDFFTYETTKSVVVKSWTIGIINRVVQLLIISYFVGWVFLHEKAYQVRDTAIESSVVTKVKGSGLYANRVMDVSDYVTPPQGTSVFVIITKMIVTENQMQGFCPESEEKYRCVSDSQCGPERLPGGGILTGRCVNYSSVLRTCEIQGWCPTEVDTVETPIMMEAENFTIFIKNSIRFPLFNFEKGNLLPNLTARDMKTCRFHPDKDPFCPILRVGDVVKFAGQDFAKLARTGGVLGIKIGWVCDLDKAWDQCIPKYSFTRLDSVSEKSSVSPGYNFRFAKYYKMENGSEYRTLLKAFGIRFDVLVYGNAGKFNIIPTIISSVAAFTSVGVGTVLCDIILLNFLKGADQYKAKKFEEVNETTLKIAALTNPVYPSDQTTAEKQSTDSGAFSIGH
Method in brief: (§1)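 1321N1 astrocytoma cells stably expressing human P2X1, P2X2, P2X3 or P2X4 receptor. Calcium influx was induced by ATP at the EC80 for each subtype. Results are given as IC50 (μM) or % inhibition at the indicated concentration.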

[2] = molecular target: T2, P2X purinoceptor 1 (Homo sapiens) (UniProt P51575); experiment: Antagonist activity at human P2X1R transfected in human 1321N1 cells assessed as inhibition of ATP-induced calcium influx relative to control; type: cell-based; settings: concentration not given here; method in brief: as §1
T2 sequence (whole entry): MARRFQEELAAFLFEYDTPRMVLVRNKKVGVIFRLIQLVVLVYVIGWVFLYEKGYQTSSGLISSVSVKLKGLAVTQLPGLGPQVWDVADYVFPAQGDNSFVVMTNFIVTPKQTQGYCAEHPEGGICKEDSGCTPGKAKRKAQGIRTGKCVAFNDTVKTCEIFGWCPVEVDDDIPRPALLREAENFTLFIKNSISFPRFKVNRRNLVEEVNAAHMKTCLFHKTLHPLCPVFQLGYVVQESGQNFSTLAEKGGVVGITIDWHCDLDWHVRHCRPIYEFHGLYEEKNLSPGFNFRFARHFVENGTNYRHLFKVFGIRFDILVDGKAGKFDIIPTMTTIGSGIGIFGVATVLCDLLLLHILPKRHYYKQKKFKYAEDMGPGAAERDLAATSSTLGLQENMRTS

[3] = molecular target: T3, P2X purinoceptor 3 (Homo sapiens) (UniProt P56373); experiment: Antagonist activity at human P2X3R transfected in human 1321N1 cells assessed as inhibition of ATP-induced calcium influx relative to control; type: cell-based; settings: concentration not given here; method in brief: as §1
T3 sequence (whole entry): T1 sequence (P56373 whole entry)

[4] = molecular target: T4, P2X purinoceptor 2 (Homo sapiens) (UniProt Q9UBL9); experiment: Antagonist activity at human P2X2R transfected in human 1321N1 cells assessed as inhibition of ATP-induced calcium influx relative to control; type: cell-based; settings: concentration not given here; method in brief: as §1
T4 sequence (whole entry): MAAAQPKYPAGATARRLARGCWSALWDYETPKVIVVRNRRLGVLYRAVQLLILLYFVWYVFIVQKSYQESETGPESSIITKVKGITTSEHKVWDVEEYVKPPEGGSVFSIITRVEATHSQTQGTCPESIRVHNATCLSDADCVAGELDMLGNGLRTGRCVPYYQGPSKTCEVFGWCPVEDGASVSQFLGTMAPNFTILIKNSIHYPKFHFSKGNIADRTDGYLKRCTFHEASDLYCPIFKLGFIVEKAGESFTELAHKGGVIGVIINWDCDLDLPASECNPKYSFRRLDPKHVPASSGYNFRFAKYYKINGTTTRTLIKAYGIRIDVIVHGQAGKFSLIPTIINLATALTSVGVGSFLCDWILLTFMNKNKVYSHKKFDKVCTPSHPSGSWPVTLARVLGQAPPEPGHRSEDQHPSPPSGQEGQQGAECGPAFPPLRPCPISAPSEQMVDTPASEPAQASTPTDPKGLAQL

P2X purinoceptor 2 = molecular target: T5, P2X purinoceptor 2 (Homo sapiens, UniProt Q9UBL9); experiment: Antagonist activity at human P2X2R transfected in human 1321N1 cells assessed as inhibition of ATP-induced calcium influx; type: cell-based; method in brief: as §1
T5 sequence (Q9UBL9 whole entry): T4 sequence (whole entry)

P2X purinoceptor 1 = molecular target: T6, P2X purinoceptor 1 (Homo sapiens, UniProt P51575); experiment: Antagonist activity at human P2X1R transfected in human 1321N1 cells assessed as inhibition of ATP-induced calcium influx; type: cell-based; method in brief: as §1
T6 sequence (P51575 whole entry): T2 sequence (whole entry)

[5] = molecular target: T7, P2X purinoceptor 4 (Homo sapiens) (UniProt Q99571); experiment: Antagonist activity at human P2X4R transfected in human 1321N1 cells assessed as inhibition of ATP-induced calcium influx relative to control; type: cell-based; settings: concentration not given here; method in brief: as §1
T7 sequence (whole entry): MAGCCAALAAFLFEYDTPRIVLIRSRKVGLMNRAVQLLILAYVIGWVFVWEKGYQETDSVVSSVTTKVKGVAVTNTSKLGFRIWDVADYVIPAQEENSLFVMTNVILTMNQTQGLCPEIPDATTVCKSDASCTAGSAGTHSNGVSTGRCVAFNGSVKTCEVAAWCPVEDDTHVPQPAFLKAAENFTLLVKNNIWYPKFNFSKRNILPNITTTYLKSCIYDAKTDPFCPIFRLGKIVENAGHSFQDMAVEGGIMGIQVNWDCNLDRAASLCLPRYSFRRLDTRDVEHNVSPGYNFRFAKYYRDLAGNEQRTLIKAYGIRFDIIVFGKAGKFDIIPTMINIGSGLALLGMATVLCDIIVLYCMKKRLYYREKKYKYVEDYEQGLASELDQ

P2X purinoceptor 4 = molecular target: T8, P2X purinoceptor 4 (Homo sapiens, UniProt Q99571); experiment: Antagonist activity at human P2X4R transfected in human 1321N1 cells assessed as inhibition of ATP-induced calcium influx; type: cell-based; method in brief: as §1
T8 sequence (Q99571 whole entry): T7 sequence (whole entry)

P2X purinoceptor 7 = molecular target: T9, P2X purinoceptor 7 (Homo sapiens, UniProt Q99572); experiment: Antagonist activity at human P2X7R transfected in human 1321N1 cells assessed as inhibition of Bz-ATP-induced calcium influx; type: cell-based
T9 sequence (Q99572 whole entry): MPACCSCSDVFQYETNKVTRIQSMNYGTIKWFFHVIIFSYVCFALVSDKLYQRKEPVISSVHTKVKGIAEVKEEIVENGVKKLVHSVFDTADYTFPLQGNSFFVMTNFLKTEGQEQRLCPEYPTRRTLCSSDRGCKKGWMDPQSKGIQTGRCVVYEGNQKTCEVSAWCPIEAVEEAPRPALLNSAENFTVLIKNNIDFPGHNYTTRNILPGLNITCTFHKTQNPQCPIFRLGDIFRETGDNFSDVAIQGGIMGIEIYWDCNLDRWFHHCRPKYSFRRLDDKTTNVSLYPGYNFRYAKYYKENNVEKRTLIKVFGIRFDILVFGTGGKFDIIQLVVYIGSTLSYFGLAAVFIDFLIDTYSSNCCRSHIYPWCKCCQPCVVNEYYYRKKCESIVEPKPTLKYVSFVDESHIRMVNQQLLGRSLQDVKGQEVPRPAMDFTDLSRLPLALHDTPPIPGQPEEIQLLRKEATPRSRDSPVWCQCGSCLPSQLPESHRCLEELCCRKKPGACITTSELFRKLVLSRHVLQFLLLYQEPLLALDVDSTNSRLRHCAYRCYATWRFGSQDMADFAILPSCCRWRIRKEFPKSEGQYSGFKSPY

[6] = molecular target: T10, P2X purinoceptor 7 (Homo sapiens) (UniProt Q99572); experiment: Antagonist activity at human P2X7R transfected in human 1321N1 cells assessed as inhibition of Bz-ATP-induced calcium influx relative to control; type: cell-based; settings: concentration not given here
T10 sequence (whole entry): T9 sequence (Q99572 whole entry)

P2X purinoceptor 3 [7] = molecular target: T11, P2X purinoceptor 3 (Mus musculus, UniProt Q3UR32); experiment: Antagonist activity at P2X3R in mouse TG sensory neurons assessed as inhibition of P2X3R agonist alpha,beta-meATP-induced current at -65 mV holding potential by whole cell voltage clamp method
T11 sequence (Q3UR32 whole entry): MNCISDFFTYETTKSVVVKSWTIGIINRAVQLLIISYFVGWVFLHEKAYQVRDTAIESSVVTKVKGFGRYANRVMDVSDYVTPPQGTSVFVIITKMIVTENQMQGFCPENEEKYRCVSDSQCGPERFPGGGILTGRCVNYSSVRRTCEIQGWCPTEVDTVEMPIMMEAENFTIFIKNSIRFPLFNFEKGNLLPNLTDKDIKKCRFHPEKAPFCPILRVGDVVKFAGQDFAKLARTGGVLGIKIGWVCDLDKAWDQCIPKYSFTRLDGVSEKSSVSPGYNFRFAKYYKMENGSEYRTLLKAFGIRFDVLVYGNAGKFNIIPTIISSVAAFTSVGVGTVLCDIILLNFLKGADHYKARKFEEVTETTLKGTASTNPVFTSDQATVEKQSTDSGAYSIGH
Method in brief: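 Mouse trigeminal sensory neurons were recorded by whole-cell patch clamp. Test compound (0.001–10 μM) was applied before 10 μM α,β-meATP, and inhibition of the agonist-evoked P2X3 current was measured. IC50 was taken from concentration–inhibition curves. N = 5–6 cells.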

Homo sapiens [8] = organism: Homo sapiens; experiment: Selectivity ratio of IC50 for human P2X7R transfected in human […] 1321N1 cells to IC50 for human transfected in human 1321N1 cells; type: cell-based
Homo sapiens [9] = organism: Homo sapiens; experiment: Selectivity ratio of IC50 for human P2X4R transfected in human […] 1321N1 cells to IC50 for human transfected in human 1321N1 cells; type: cell-based
Homo sapiens [10] = organism: Homo sapiens; experiment: Selectivity ratio of IC50 for human P2X1R transfected in human […] 1321N1 cells to IC50 for human transfected in human 1321N1 cells; type: cell-based

| IC50 (P2X purinoceptor 3 [1]) | inhibition [2] | inhibition [3] | inhibition [4] | IC50 (P2X purinoceptor 2) | IC50 (P2X purinoceptor 1) | inhibition [5] | IC50 (P2X purinoceptor 4) | IC50 (P2X purinoceptor 7) | inhibition [6] | IC50 (P2X purinoceptor 3 [7]) | SMILES | Ratio IC50 (Homo sapiens [8]) | Ratio IC50 (Homo sapiens [9]) | Ratio IC50 (Homo sapiens [10]) |
| --- | --- | --- | --- | --- | --- | --- | --- | --- | --- | --- | --- | --- | --- | --- |
| ≥ 100 µM | 13% | 56% | 30% | > 10 µM | > 10 µM | 35% | > 30 µM | > 30 µM |  |  | CC1(C)O[C@@H]2[C@H](O1)[C@@H](COC(=O)c1cc(C(=O)O)c(C(=O)O)cc1C(=O)O)O[C@H]2n1cnc2c(N)ncnc21 |  |  |  |
| 5.83 µM | 27% |  | 16% | > 100 µM | > 100 µM |  | 12.4 µM | > 100 µM | 21% | 0.211 µM | Nc1ncnc2c1ncn2[C@@H]1O[C@H](COP(=O)(O)OP(=O)(O)OP(=O)(O)O)[C@H]2O[C@H](c3ccccc3)O[C@H]21 |  |  |  |
| 0.611 µM | 44% |  | 18% | > 100 µM | ≥ 10 µM |  | 11 µM | 8.53 µM |  | 0.081 µM | Nc1ncnc2c1ncn2[C@@H]1O[C@H](COP(=O)(O)OP(=O)(O)OP(=O)(O)O)[C@H]2O[C@@H](c3ccccc3)O[C@H]21 | 18 | 14 |  |
| > 100 µM | 21% | 15% | 6% | > 100 µM | > 100 µM | -6% | > 100 µM | > 30 µM | -9% |  | CC1(C)O[C@@H]2[C@H](O1)[C@@H](C(=O)N[C@@H](CCC(=O)O)C(=O)O)O[C@H]2n1cnc2c(N)ncnc21 |  |  |  |
| 0.883 µM |  |  | 20% | > 100 µM | 8.06 µM |  | 29.6 µM | > 100 µM | 30% | 0.083 µM | Nc1ncnc2c1ncn2[C@@H]1O[C@H](COP(=O)(O)OP(=O)(O)OP(=O)(O)O)[C@H]2OC3(CCCCC3)O[C@H]21 |  |  | 10 |
